Screens: PubChem, several laboratories
PDI inh = inhibitors of human PDI, primary screen, biochemical, turbidity, single point, plate reader. Protein disulfide-isomerase (Homo sapiens), P07237. PDI insulin aggregation turbidity, A650, 90 min. inhibition, % at 10 µM. hit rate 0.052% among 350,000. AID 588391, 2011;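 active = mean inhibition across replicates of 30% or more, whatever share of single replicates reach that level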
Target sequence (P07237 whole entry, looked up): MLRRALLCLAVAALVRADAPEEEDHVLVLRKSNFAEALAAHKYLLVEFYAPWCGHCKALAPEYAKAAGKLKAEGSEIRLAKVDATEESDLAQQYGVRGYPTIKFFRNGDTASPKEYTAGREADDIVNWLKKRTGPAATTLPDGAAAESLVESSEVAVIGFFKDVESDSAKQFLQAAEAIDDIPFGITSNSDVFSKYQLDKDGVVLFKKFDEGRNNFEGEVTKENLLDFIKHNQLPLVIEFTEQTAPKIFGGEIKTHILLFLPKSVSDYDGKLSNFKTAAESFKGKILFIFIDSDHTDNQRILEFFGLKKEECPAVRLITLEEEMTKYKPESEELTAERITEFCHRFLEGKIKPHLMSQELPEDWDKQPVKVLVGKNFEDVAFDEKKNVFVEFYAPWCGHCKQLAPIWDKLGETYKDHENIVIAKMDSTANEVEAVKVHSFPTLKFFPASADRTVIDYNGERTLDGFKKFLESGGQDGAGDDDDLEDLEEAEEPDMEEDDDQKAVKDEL
TbMetRS inhib = T. brucei MetRS inhibitors, primary screen, biochemical, luminescence | inhibition, % at 11.9 µM | purified T. brucei MetRS, ATP depletion, Kinase-Glo luminescence | methionyl-tRNA synthetase (Trypanosoma brucei brucei) | hit rate 0.4% among 360,000;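 active = inhibition above a per-plate cutoff of the control wells' mean inhibition plus 3 SD, cut at about 5.5% in these data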
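Test system – parasite MetRS enzyme · Reagent – substrates ATP, L-methionine and bulk Escherichia coli tRNA · Doses – 11.9 µM compound single dose, 0.9% DMSO · Times – 15 min enzyme-compound preincubation, 2 h reaction, 10 min detection, 25 °C · Signal – Kinase-Glo luminescence, ATP depletion format · Controls – DMSO-only wells as low control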
ERp5 block = inhibitors of ERp5-driven insulin aggregation, primary screen, biochemical, turbidity, absorbance 650 nm, single point | Protein disulfide-isomerase A6 (Homo sapiens), Q15084 | 90 min | inhibition, % at 9.99 µM | hit rate 0.05% among 350,000;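 active = mean replicate inhibition above about 25%, with every replicate also reaching it, limit read from the data, passing the limit was not always enough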
TbMetRS confirm = T. brucei MetRS inhibitors, confirmation, biochemical, luminescence; shares compounds with TbMetRS inhib; T. brucei MetRS enzyme, luminescence (ATP depletion); inhibition, % at 11.9 µM; hit rate 93% among 1,400; AID 624412, 2012; in the data active = inhibition above about 7%
Jurkat tox = Jurkat T cell cytotoxicity, cytotoxicity control for T. brucei MetRS inhibitor project, luminescence, high throughput | AID 624413, 2012 | Jurkat cells viability, ATP luminescence | inhibition, % at 8.3 µM | hit rate 12% among 1,400 | shares compounds with TbMetRS inhib; in the data active = inhibition above about 15%
TbMetRS FP orth = T. brucei MetRS inhibitors, orthogonal assay for T. brucei MetRS inhibitor project, biochemical, fluorescence polarization | purified T. brucei MetRS | AID 651607, 2012 | hit rate 44% among 1,400 | shares compounds with TbMetRS inhib | inhibition, % at 11.9 µM; in the data active = inhibition above about 17%
Of the large screens only hits and unclear results are named; the others gave an inactive call (follow-up assays come after a bar, where shown). In the library only some 0.4% were active in any assay of this set; here they are far more common.

Cc1cc(NS(=O)(=O)c2ccc(NC(=O)CSc3nc4ncc(Br)cc4[nH]3)cc2)nc(C)n1	TbMetRS inhib 6.1 | TbMetRS confirm 14 | Jurkat tox inactive | TbMetRS FP orth inactive
CCN(CC)S(=O)(=O)c1cc(NC(=O)c2ccc(-n3cncn3)c([N+](=O)[O-])c2)ccc1C	TbMetRS inhib 18, ERp5 block 25 | TbMetRS confirm 47 | Jurkat tox 35 | TbMetRS FP orth 39
CO[C@@H]1CN(C)C(=O)c2cc(NC(=O)c3cccc(F)c3)ccc2OC[C@H](C)N(CC2CC2)C[C@H]1C	none (no result: PDI inh, TbMetRS inhib)
CN(C)C(=O)c1ccc(-c2ccc([C@@H]3[C@@H](CO)N4C(=O)CN(C(=O)C5CCCC5)C[C@@H]34)cc2)cc1	none (no result: PDI inh, TbMetRS inhib)
CCC(=O)Nc1ccc2c(c1)C(=O)N(C)C[C@@H](OC)[C@@H](C)CN(C(=O)C1CCC1)[C@H](C)CO2	none (no result: PDI inh, TbMetRS inhib)
O=C(CSc1nnc(Nc2ccccc2)s1)Nc1ccc(S(=O)(=O)N2CCOCC2)cc1	TbMetRS inhib 13 (no result: ERp5 block) | TbMetRS confirm 29 | Jurkat tox inactive | TbMetRS FP orth 19
O=C(NC[C@@H]1CC[C@@H]2[C@@H](CN2C(=O)C2CCOCC2)O1)c1cccnc1	none (no result: PDI inh, TbMetRS inhib)
Cc1cccc(OCCSCc2nc3ccccc3[nH]2)c1	TbMetRS inhib 8.7 (no result: ERp5 block) | TbMetRS confirm 20 | Jurkat tox inactive | TbMetRS FP orth inactive
CCCOc1ccc(N2C(=O)CC(SCCc3nc4ccccc4[nH]3)C2=O)cc1 (configuration not stated)	none
Cn1c(COc2ccccc2)nnc1SCc1nc2ccccc2[nH]1	none
COc1ccc(-c2cnc3c(c2)C(=O)N([C@@H](C)CO)C[C@H](C)[C@@H](CN(C)Cc2ccc(C(=O)O)cc2)O3)cc1	none (no result: PDI inh, TbMetRS inhib)
COc1ccccc1NC(=O)Nc1nc(C(N)Cc2ccc(Cl)cc2)cs1 (configuration not stated)	none
Nc1ncnc2nc(SCC(=O)Nc3cccc(C(F)(F)F)c3)[nH]c12	TbMetRS inhib 33.3 | TbMetRS confirm 56.8 | Jurkat tox inactive | TbMetRS FP orth 27.6
Cc1ccc(SCc2cc(=O)c3c(=O)n(-c4ccccc4)[nH]c3[nH]2)cc1	none
CCOc1ccc2[nH]c(C)c(CN3CCCCC3)c(=O)c2c1	none (no result: ERp5 block)
CCCC#Cc1ccc2c(c1)O[C@@H](CN(C)C(=O)NC(C)C)[C@@H](C)CN([C@@H](C)CO)S2(=O)=O	none (no result: PDI inh, TbMetRS inhib)
CCOC(=O)c1c(CN(C)C)n(-c2ccccc2)c2cc(Br)c(OC)cc12	none
Cc1ccc(Cn2nnnc2CN2CCC(NC(=O)c3ccc(Br)cc3)CC2)cc1	none (no result: ERp5 block)
Cc1[nH]c2ccc(Br)cc2c(=O)c1CN1CCCCCC1	TbMetRS inhib 60.2 | TbMetRS confirm 82.2 | Jurkat tox inactive | TbMetRS FP orth 51.6
COc1ccc(CN(C)C[C@H]2Oc3c(NS(=O)(=O)c4ccc(OC)cc4)cccc3C(=O)N([C@@H](C)CO)C[C@@H]2C)cc1	none (no result: PDI inh, TbMetRS inhib)
CCC(=O)N1CC2(C1)[C@H](c1ccccc1)[C@@H](CO)N2CCC(F)(F)F	none (no result: PDI inh, TbMetRS inhib)
COc1ccc(NC(=O)CS(=O)(=O)Cc2nc(-c3ccc(C)cc3)oc2C)cc1	none
COc1ccc2nc(SCC(=O)NCc3ccc(F)cc3)[nH]c2c1	none
S=C(NCCSCc1ccc(Cl)c(Cl)c1)Nc1ccccc1	TbMetRS inhib 41 (no result: ERp5 block) | TbMetRS confirm 57 | Jurkat tox inactive | TbMetRS FP orth 41
COc1ccc(CSCCNC(=S)Nc2ccccc2)cc1Cl	TbMetRS inhib 28 | TbMetRS confirm 41 | Jurkat tox inactive | TbMetRS FP orth 22
COc1ccccc1S(=O)(=O)N[C@H]1CC[C@H](CC(=O)NCc2cc(F)cc(F)c2)O[C@H]1CO	none (no result: PDI inh, TbMetRS inhib)
C[C@H](CO)N1C[C@H](C)[C@H](CN(C)S(=O)(=O)c2ccc(Oc3ccccc3)cc2)OCc2cn(nn2)CCCC1=O	none (no result: PDI inh, TbMetRS inhib)
Cn1nc(C(F)(F)F)c(-c2ccc(Br)cc2)c1NC(=O)Nc1ccc(F)cc1F	TbMetRS inhib 25 | TbMetRS confirm 54 | Jurkat tox inactive | TbMetRS FP orth 31
Nc1nnc(SCC(=O)Nc2cccc(S(=O)(=O)N3CCOCC3)c2)s1	none
CCC(=O)N[C@@H]1CC[C@@H](CC(=O)OC)O[C@@H]1CO	none (no result: PDI inh, TbMetRS inhib)
C[C@H](CO)N1C[C@H](C)[C@@H](CN(C)Cc2ccccn2)Oc2cc(C3=CCCCC3)ccc2S1(=O)=O	none (no result: PDI inh, TbMetRS inhib)
CCCN1[C@@H]2c3ccc(-c4cncnc4)c(=O)n3C[C@@H]2[C@@H](CO)[C@@H]1C(=O)OC	none (no result: PDI inh, TbMetRS inhib)
Cc1noc(C)c1S(=O)(=O)N(C)C[C@@H]1OCCCC[C@@H](C)Oc2ccc(NC(=O)Cc3ccccc3)cc2C(=O)N([C@@H](C)CO)C[C@@H]1C	none (no result: PDI inh, TbMetRS inhib)
C[C@@H]1CN([C@H](C)CO)C(=O)Cc2cc(NC(=O)CCN3CCOCC3)ccc2O[C@H]1CN(C)C(=O)Nc1ccc(F)cc1	none (no result: PDI inh, TbMetRS inhib)
Cc1ccccc1-c1nc(CS(=O)CC(=O)NCc2ccccc2)c(C)o1 (configuration not stated)	none (no result: PDI inh)
Cc1ccccc1OCC(=O)NCCc1nc2ccccc2[nH]1	none
CC(=O)c1cccc(NC(=O)CSc2nnc(C(C)N(C)C)n2-c2ccc(F)cc2)c1 (configuration not stated)	none
O=C(CC1C(=O)N(c2ccc(Cl)cc2)C(=S)N1CCc1ccncc1)Nc1ccc(F)cc1 (configuration not stated)	TbMetRS inhib 21 | TbMetRS confirm 23 | Jurkat tox inactive | TbMetRS FP orth 23
Clc1ccc2nc(-c3ccc(Cl)nc3)[nH]c2c1	TbMetRS inhib 24.9 | TbMetRS confirm 46.2 | Jurkat tox 15.1 | TbMetRS FP orth 22.1
c1ccc(Nc2ccnc(Nc3ccccc3)n2)cc1	TbMetRS inhib 10.0 | TbMetRS confirm 23.9 | Jurkat tox inactive | TbMetRS FP orth inactive
C[C@@H]1CCCCO[C@@H](CN(C)C)[C@H](C)CN([C@H](C)CO)C(=O)c2cc(NS(=O)(=O)c3cn(C)cn3)ccc2O1	none (no result: PDI inh, TbMetRS inhib)
O=c1cc(CSc2ccc(Cl)cc2)[nH]c2[nH]n(-c3ccccc3)c(=O)c12	TbMetRS inhib 8.5 | TbMetRS confirm 26 | Jurkat tox 17 | TbMetRS FP orth inactive
Cc1ccc(C2CC2C(=O)NNC(=S)Nc2cccc(Cl)c2)cc1 (configuration not stated)	TbMetRS inhib 6.5 (no result: ERp5 block) | TbMetRS confirm 13.8 | Jurkat tox inactive | TbMetRS FP orth inactive
O=C(CSc1nc2ccccc2[nH]1)NCc1ccc(F)cc1	TbMetRS inhib 7.7 | TbMetRS confirm 13.1 | Jurkat tox inactive | TbMetRS FP orth inactive
Cc1cc(Br)ccc1NC(=O)c1ccc(-n2cncn2)c([N+](=O)[O-])c1	TbMetRS inhib 32 | TbMetRS confirm 79 | Jurkat tox inactive | TbMetRS FP orth 52
Cc1ccc2c(CC(=O)NNC(=O)c3ccccc3)coc2c1	none
C=CCc1cccc(/C=N/n2cnnc2)c1O	none (no result: ERp5 block)
CCN(CC)C(=O)c1ccc(Oc2ccc([N+](=O)[O-])cc2Cl)cc1	TbMetRS inhib 5.9 | TbMetRS confirm 13 | Jurkat tox inactive | TbMetRS FP orth inactive
O=C(Cn1c(=O)oc2ccccc21)Nc1ccc2c(c1)OCCO2	none (no result: ERp5 block)
